ChEMBL document CHEMBL3400098, “Aza follow-ups to BI 207524, a thumb pocket 1 HCV NS5B polymerase inhibitor. Part 1: Mitigating the genotoxic liability of an aniline metabolite” (Bioorg Med Chem Lett, 2015)

How the values were obtained:
[1] = Half life in dog at 5 mg/kg, po and 2 mg/kg, iv; format: ADME, organism-based, Canis lupus familiaris; details: in vivo
Method in brief: (§1)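 Animals fasted overnight. Oral dose given as a suspension in 0.5% methylcellulose, 0.3% Tween-80 and 1% NMP. IV bolus of 2 mg/kg given in 70% PEG-400:30% water. N = 3 per dose and per route. Plasma kept on ice, spun at 4 °C and stored at about −20 °C. Calibration standards prepared in blank plasma, LOQ 7 ng/mL. Non-compartmental analysis.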

[2] = Permeability coefficient, Kp for ratio of drug uptake in liver to plasma in rat; format: ADME
[3] = Ratio of drug up take in liver to plasma of rat at 5 mg/kg, po measured at 6 hrs post dose; format: ADME, organism-based; design: dose 5 mg/kg, route oral
[4] = Clearance in cynomolgous monkey at 2 mg/kg, iv; format: ADME, organism-based, Macaca fascicularis; design: dose 2 mg/kg, route intravenous; details: cynomolgus monkey, in vivo; method in brief: as §1
[5] = Inhibition of Hepatitis C virus genotype 1b C-terminal truncated NS5B RNA dependent RNA polymerase delta21 expressed in Escherichia coli by scintillation proximity assay; design: species or system Hepatitis C virus subtype 1b
Method in brief: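 Biochemical polymerase inhibition using a C-terminally truncated GT1b NS5BΔ21 construct. Values are the mean of duplicate measurements (n ≥ 2).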

Rattus norvegicus = assay: Dose normalized Cmax in rat at 10 mg/kg, po; format: ADME, organism-based; design: dose 10 mg/kg, route oral; details: in vivo
Method in brief: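 Rats dosed orally at 10 mg/kg as a suspension in 0.5% methylcellulose, 0.3% Tween-80 and 1% NMP. Plasma Cmax normalized to 5 mg/kg.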

[6] = AUC in rat at 5 mg/kg, po and 2 mg/kg, iv; format: ADME, organism-based; details: plasma; method in brief: as §1
Cynomolgus monkey [7] = assay: Dose normalized Cmax in cynomolgous monkey at 10 mg/kg, po and 2 mg/kg, iv; format: ADME, organism-based, Macaca fascicularis; details: in vivo
Method in brief: (§2)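 Cynomolgus monkeys fasted overnight, then given 10 mg/kg orally as a suspension in 0.5% methylcellulose, 0.3% Tween-80 and 1% NMP. IV bolus of 2 mg/kg in 70% PEG-400:30% water. Oral values normalized to 5 mg/kg. Plasma analysed by non-compartmental methods.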

[8] = Bioavailability in dog at 5 mg/kg, po and 2 mg/kg, iv; format: ADME, organism-based, Canis lupus familiaris; details: in vivo; method in brief: as §1
[9] = Half life in dog liver microsomes at 2 uM; format: ADME, Canis lupus familiaris
Method in brief: (§3)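 Stability in liver microsomes with 2 µM initial compound concentration; half-life recorded.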

[10] = Dose normalized bioavailability in cynomolgous monkey at 10 mg/kg, po and 2 mg/kg, iv; format: ADME, organism-based, Macaca fascicularis; details: cynomolgus monkey, in vivo, read-out: F/dose; method in brief: as §2
Cynomolgus monkey [11] = assay: Dose normalized AUC in cynomolgous monkey at 10 mg/kg, po and 2 mg/kg, iv; format: ADME, organism-based, Macaca fascicularis; details: in vivo; method in brief: as §2
[12] = Cmax in rat at 5 mg/kg, po and 2 mg/kg, iv; format: ADME, organism-based; details: in vivo; method in brief: as §1
[13] = Bioavailability in rat at 5 mg/kg, po and 2 mg/kg, iv; format: ADME, organism-based; details: in vivo; method in brief: as §1
Hepatitis C virus [14] = assay: Antiviral activity against Hepatitis C virus genotype 1b infected in human Huh cells assessed as inhibition of viral replication by luciferase reporter assay; format: functional, cell-based, Hepacivirus hominis
Method in brief: (§4)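 HCV replicon EC50 determined in duplicate, using either a GT1b luciferase reporter read-out or RT-PCR quantification of replicon RNA.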

[15] = Cmax in dog at 5 mg/kg, po and 2 mg/kg, iv; format: ADME, organism-based, Canis lupus familiaris; details: in vivo; method in brief: as §1
Hepatitis C virus [16] = assay: Antiviral activity against Hepatitis C virus genotype 1b infected in human Huh cells assessed as inhibition of viral replication by RT-PCR-based replicon assay; format: functional, cell-based, Hepacivirus hominis; method in brief: as §4
[17] = AUC in dog at 5 mg/kg, po and 2 mg/kg, iv; format: ADME, organism-based, Canis lupus familiaris; details: plasma; method in brief: as §1
[18] = Half life in cynomolgous monkey liver microsomes at 2 uM; format: ADME, Macaca fascicularis; details: cynomolgus monkey; method in brief: as §3
Hepatitis C virus [19] = assay: Antiviral activity against Hepatitis C virus genotype 1a infected in human Huh cells assessed as inhibition of viral replication by RT-PCR-based replicon assay; format: functional, cell-based, Hepacivirus hominis; details: subtype 1a; method in brief: as §4
Cynomolgus monkey [20] = assay: Dose normalized half life in cynomolgous monkey at 10 mg/kg, po and 2 mg/kg, iv; format: ADME, organism-based, Macaca fascicularis; details: in vivo; method in brief: as §2
Cynomolgus monkey [21] = assay: Dose normalized volume of distribution at steady state in cynomolgous monkey at 10 mg/kg, po and 2 mg/kg, iv; format: ADME, organism-based, Macaca fascicularis; details: in vivo; method in brief: as §2
[22] = Ratio of drug up take in liver to plasma of rat at 5 mg/kg, po measured at 8 hrs post dose; format: ADME, organism-based; design: dose 5 mg/kg, route oral
Method in brief: (§5)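 Rats fasted overnight, then given a single compound orally at 5 mg/kg in 0.5% methylcellulose, 0.3% Tween-80 and 1% NMP. Plasma Cmax measured. Liver/plasma concentration ratio taken at 8 h for single-compound dosing.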

[23] = Half life in rat liver microsomes at 2 uM; format: ADME; method in brief: as §3
[24] = Cytotoxicity against human HuH7 cells assessed as reduction in cell viability by MTT assay; format: cell-based; details: Huh-7 cells, read-out: TC50 (the source's name)
Method in brief: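 Cytotoxicity (TC50) measured by MTT read-out in the Huh-7 cell line.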

[25] = Half life in rat at 5 mg/kg, po and 2 mg/kg, iv; format: ADME, organism-based; details: in vivo; method in brief: as §1
[26] = Clearance in rat at 2 mg/kg, iv; format: ADME, organism-based; design: dose 2 mg/kg, route intravenous; details: in vivo; method in brief: as §1
[27] = Clearance in dog at 2 mg/kg, iv; format: ADME, organism-based, Canis lupus familiaris; design: dose 2 mg/kg, route intravenous; details: in vivo; method in brief: as §1
[28] = Clearance in rhesus monkey at 2 mg/kg, iv; details: in vivo
[29] = Cmax in rat at 5 mg/kg, po; format: ADME, organism-based; design: dose 5 mg/kg, route oral; details: in vivo; method in brief: as §5
Macaca mulatta [30] = assay: AUC in rhesus monkey at 5 mg/kg, po and 2 mg/kg, iv; details: plasma
Macaca mulatta [31] = assay: Half life in rhesus monkey at 5 mg/kg, po and 2 mg/kg, iv; details: in vivo
[32] = Half life in rhesus monkey liver microsomes at 2 uM
[33] = Volume of distribution at steady state in dog at 5 mg/kg, po and 2 mg/kg, iv; format: ADME, organism-based, Canis lupus familiaris; details: in vivo, read-out: Vdss; method in brief: as §1
[34] = Lipophilicity, log D of the compound at pH 7.4; format: physicochemical; details: buffer
[35] = Volume of distribution at steady state in rat at 5 mg/kg, po and 2 mg/kg, iv; format: ADME, organism-based; details: in vivo, read-out: Vdss; method in brief: as §1
Macaca mulatta [36] = assay: Bioavailability in rhesus monkey at 5 mg/kg, po and 2 mg/kg, iv; details: in vivo
Macaca mulatta [37] = assay: Cmax in rhesus monkey at 5 mg/kg, po and 2 mg/kg, iv; details: in vivo
Macaca mulatta [38] = assay: Volume of distribution at steady state in rhesus monkey at 5 mg/kg, po and 2 mg/kg, iv; details: in vivo, read-out: Vdss
[39] = Permeability from apical to basolateral side of human Caco2 cells; format: ADME, cell-based; details: Caco-2, read-out: permeability
Method in brief: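 Caco-2 permeability measured in the apical-to-basolateral direction, reported in cm/s.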

[40] = Half life in human liver microsomes at 2 uM; format: ADME; method in brief: as §3
[41] = Plasma concentration in rat at 4 mg/kg, po as cassette dosing measured at 2 hrs post dose; format: ADME, organism-based; design: dose 4 mg/kg, route oral
Method in brief: (§6)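 Cassette dosing: a mixture of 4 compounds, each at 4 mg/kg, given orally to 2 fasted rats in 0.5% methylcellulose, 0.3% Tween-80 and 1% NMP. Plasma sampled at 1 and 2 h. Liver/plasma ratio determined at 2 h.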

[42] = Ratio of drug up take in liver to plasma of rat at 4 mg/kg, po as cassette dosing measured at 2 hrs post dose; format: ADME, organism-based; design: dose 4 mg/kg, route oral; method in brief: as §6
[43] = Plasma concentration in rat at 4 mg/kg, po as cassette dosing measured at 1 hr post dose; format: ADME, organism-based; design: dose 4 mg/kg, route oral; method in brief: as §6

| half-life [1] [h] | Kp [2] | IC50 [5] [µM] | AUC [6] [µM·h] | bioavailability [8] [%] | half-life at 2 µM [9] [h] | Cmax [12] [µM] | bioavailability [13] [%] | EC50 (Hepatitis C virus [14]) [µM] | Cmax [15] [µM] | EC50 (Hepatitis C virus [16]) [µM] | AUC [17] [µM·h] | EC50 (Hepatitis C virus [19]) [µM] | half-life at 2 µM [23] [h] | Cmax [29] [µM] | logD [34] | Papp A→B [39] [nm/s] | half-life at 2 µM [40] [h] | SMILES | CC50 [24] [µM] | further results |
| --- | --- | --- | --- | --- | --- | --- | --- | --- | --- | --- | --- | --- | --- | --- | --- | --- | --- | --- | --- | --- |
| 4.5 | 5.5 | 0.084 | 9.6 | 29 | 2.92 | 3.2 | 19 | 0.013 | 4.1 | 0.011 | 38 | 0.029 |  |  |  |  |  | CCOc1cc(NC(=O)C2(NC(=O)c3ccc4c(C5CCCC5)c(-c5ncc(Cl)cn5)n(C)c4c3)CCC2)ccc1/C=C/C(=O)O |  | Kp at 6 h [3]: 5.5; clearance [4]: 0.216 L/h/kg; Cmax/dose (Rattus norvegicus): 3.2 µM; Cmax/dose (Cynomolgus monkey [7]): 4.8 µM; bioavailability [10]: 72%; AUC/dose (Cynomolgus monkey [11]): 26 µM·h; half-life at 2 µM [18]: 1.6 h; t1/2/dose (Cynomolgus monkey [20]): 3 h; Vdss/dose (Cynomolgus monkey [21]): 0.6 L/kg |
| 6.1 | 2.6 | 0.085 | 17 | 40 | 3.65 | 5.8 | 42 | 0.015 | 10 | 0.014 | 56 | 0.027 | 1.85 | 5.9 | > 5.9 |  |  | CCOc1nc(NC(=O)C2(NC(=O)c3ccc4c(C5CCCC5)c(-c5ncc(Cl)cn5)n(C)c4c3)CCC2)ccc1/C=C/C(=O)O | 56 | Kp at 8 h [22]: 2; half-life [25]: 1.5 h; clearance [26]: 0.186 L/h/kg; clearance [27]: 0.054 L/h/kg; clearance [28]: 0.09 L/h/kg; AUC (Macaca mulatta [30]): 8.9 µM·h; half-life (Macaca mulatta [31]): 2 h; half-life at 2 µM [32]: 0.533 h; Vd [33]: 0.28 L/kg; Vd [35]: 0.28 L/kg; bioavailability (Macaca mulatta [36]): 11%; Cmax (Macaca mulatta [37]): 2.6 µM; Vd (Macaca mulatta [38]): 0.06 L/kg |
|  |  | 0.085 |  |  |  |  |  | 0.033 |  |  |  |  | 1.73 | 1.8 | 3 | 150 | 2.42 | CCOc1cc(NC(=O)C2(NC(=O)c3ccc4c(C5CCCC5)c(-c5ncc(Cl)cn5)n(C)c4c3)CCC2)ncc1/C=C/C(=O)O | > 10 |  |
|  |  | 0.11 |  |  |  |  |  | 0.02 |  |  |  |  | 2.38 |  | 3.9 | 75 | 4.58 | CCOc1cc(NC(=O)C2(NC(=O)c3ccc4c(C5CCCC5)c(-c5ncc(Cl)cn5)n(C)c4c3)CCC2)cnc1/C=C/C(=O)O | > 10 | concentration at 2 h [41]: 0.1 µM; Kp at 2 h [42]: 5; concentration at 1 h [43]: 0.4 µM |
